The source of these data is ChEMBL document CHEMBL3286332, “Synthesis and radical scavenging activity of phenol-imidazole conjugates” (Bioorg Med Chem Lett, 2014).

As usually defined, the IC50 is the concentration that gives 50% inhibition.

What all share (type): functional
The subject of assay [1] is Radical scavenging activity. In words: Antioxidant activity assessed as DPPH free radical scavenging activity after 60 mins by spectrophotometric analysis. Summed up: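 Compound in ethanol, 1 to 100 μM, combined 1:9 with 0.002% (w/v) ethanolic DPPH; absorbance read at 517 nm after 60 min against an ethanol-only control. Triplicate measurements. Inhibition of discoloration expressed as percent of control; IC50 (concentration scavenging 50% of DPPH) obtained from the inhibition curve.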

Assay [2] can be described thus: Antioxidant activity assessed as hydroxyl radical scavenging activity at 5 uM after 1 hr by 2-Deoxy-D-ribose degradation assay in presence of FeCl3. In outline: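 Hydroxyl radical attack on 2-deoxy-D-ribose in 10 mM KH2PO4-KOH pH 7.4 with FeCl3 made up in buffer (no EDTA), H2O2, ascorbic acid and 5 μM compound from DMSO. Incubated 1 h at 37 °C. TBA/TCA was added, the mixture heated at 100 °C for 15 min, and MDA read at 535 nm. Result is percent protection against the compound-free control. Triplicate.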

A short description of assay [3]: Antioxidant activity assessed as hydroxyl radical scavenging activity at 5 uM after 1 hr by 2-Deoxy-D-ribose degradation assay in presence of FeCl3 and EDTA. In outline:
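The 1 mL mixture held 10 mM KH2PO4-KOH pH 7.4, 2-deoxy-D-ribose, FeCl3 made up in 2 mM Na2EDTA, H2O2, ascorbic acid and 5 μM compound added from DMSO. It was incubated 1 h at 37 °C, then thiobarbituric acid in NaOH and trichloroacetic acid were added and it was heated 15 min at 100 °C. Absorbance was read at 535 nm. Controls: no compound (100% MDA) and no deoxyribose (blank). Triplicate.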

Assay [4] relates to Radical scavenging activity. Briefly: Antioxidant activity assessed as DPPH free radical scavenging activity measured as remaining DPPH at 100 uM after 60 mins by spectrophotometric analysis relative to control. In outline:
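100 μM compound in ethanol mixed 1:9 with 0.002% (w/v) ethanolic DPPH. Absorbance at 517 nm after 60 min, compared with an ethanol control. Value is percent of DPPH remaining, run in triplicate.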
A general note: The DPPH test is a chemical assay of radical scavenging.

The subject of assay [5] is Radical scavenging activity. Briefly: Antioxidant activity assessed as DPPH free radical scavenging activity measured as remaining DPPH at 10 uM after 5 mins by spectrophotometric analysis relative to control.
In assay [6] the test system is Radical scavenging activity. Briefly: Antioxidant activity assessed as DPPH free radical scavenging activity measured as remaining DPPH at 10 uM after 2 mins by spectrophotometric analysis relative to control.
Assay [7] concerns Radical scavenging activity. Briefly: Antioxidant activity assessed as DPPH free radical scavenging activity measured as remaining DPPH at 100 uM after 5 mins by spectrophotometric analysis relative to control.

A value given as a limit tells only on which side of the number the result lay.

Regarding `Cn1cnc(C#N)c1/N=C/c1ccc(O)c(O)c1O`, the IC50 in assay [1] was found to be 7 µM. Further, the results for the Activity in assay [2] and in assay [3] were 37% and 54%, respectively.
With `O=Cc1c(O)cc(O)cc1O`, the DPPH remaining in assay [4] was found to be 91.2%. Besides, the figures for the Activity in assay [2] and in assay [3] were 36% and 42%, respectively.
With `O=Cc1cc(O)c(O)c(O)c1`, in assay [1], the IC50 worked out at 6 µM. Besides, the results for the Activity in assay [2] and in assay [3] were 38% and 50%, respectively.
For `O=Cc1ccc(O)c(O)c1O` the same measures were 11.6 µM, 34% and 46%.
As for `N#Cc1ncn(-c2ccc(O)cc2)c1/N=C/c1ccc(O)c(O)c1`, the Activity was below 50% in assay [5], below 50% in assay [6], 38% in assay [2] and 60% in assay [3]. Moreover, in assay [1], the IC50 turned out to be 3.2 µM.
Take `Cn1cnc(C#N)c1/N=C/c1ccc(O)c(O)c1`: the IC50 in assay [1] was determined as 3.8 µM. Further, the Activity is 27% in assay [2] and 52% in assay [3].
For `COc1ccc(-n2cnc(C#N)c2/N=C/c2ccc(O)c(O)c2O)cc1`, the IC50 in assay [1] was 7.3 µM. Also, the results for the Activity in assay [2] and in assay [3] were 25% and 57%, respectively.
In the case of `N#Cc1ncn(-c2ccc(F)cc2)c1/N=C/c1ccc(O)c(O)c1O`, the IC50 in assay [1] came out at 8.4 µM. For the same compound, the values for the Activity in assay [2] and in assay [3] were 34% and 53%, respectively.
The like results for `COc1ccc(-n2cnc(C#N)c2/N=C/c2cc(O)c(O)c(O)c2)cc1` were, in that order, 4 µM, 42% and 51%.
For `Cc1c(C)c2c(c(C)c1O)CCC(C)(C(=O)O)O2` (centres undefined) [TROLOX] the same measures were 9.5 µM, 31% and 53%.
The like results for `COc1ccc(-n2cnc(C#N)c2/N=C/c2ccc(O)c(O)c2)cc1` were, in that order, 4.1 µM, 17% and 61%.
Take `COc1ccc(-n2cnc(C#N)c2/N=C/c2c(O)cc(O)cc2O)cc1`: in assay [4], the DPPH remaining was 48.3%. Moreover, the Activity in assay [2] is 16%; in assay [3], 62%.
Turning to `Cn1cnc(C#N)c1/N=C/c1cc(O)c(O)c(O)c1`, the IC50 in assay [1] is 4.7 µM. In addition, the results for the Activity in assay [2] and in assay [3] were 44% and 54%, respectively.
With `N#Cc1ncn(-c2ccc(F)cc2)c1N`, in assay [4], the DPPH remaining came to 94.1%. In addition, the Activity in assay [2] stood at 19%; in assay [3], 50%.
On to `N#Cc1ncn(-c2ccc(O)cc2)c1/N=C/c1ccc(O)c(O)c1O`, for which the Activity in assay [5] was below 50%; in assay [2] it was 28%; in assay [3], 38%. Moreover, the IC50 in assay [1] was 7.2 µM.
In the case of `O=Cc1ccc(O)c(O)c1` [PROTOCATECHUALDEHYDE], in assay [1], the IC50 is 5.4 µM. Besides, the Activity in assay [2] is 35%; in assay [3] it was 51%.
With `COc1ccc(-n2cnc(C#N)c2N)cc1`, in assay [4], the DPPH remaining was 94.2%. Further, the results for the Activity in assay [2] and in assay [3] were 29% and 46%, respectively.
Turning to `N#Cc1ncn(-c2ccc(O)cc2)c1/N=C/c1c(O)cc(O)cc1O`, the Activity in assay [7] is below 50%; in assay [2], 17%; in assay [3], 55%. Further, the DPPH remaining in assay [4] stood at 45.9%.
Take `N#Cc1ncn(-c2ccc(F)cc2)c1/N=C/c1cc(O)c(O)c(O)c1`: in assay [1], the half-inhibitory concentration (IC50) is 5.8 µM. Also, the Activity in assay [2] came out at 30%; in assay [3] it was 54%.
For `Cn1cnc(C#N)c1N`, in assay [4], the DPPH remaining stood at 94.2%. Further, the figures for the Activity in assay [2] and in assay [3] were 23% and 54%, respectively.
In the case of `COc1cc(C=O)ccc1O`, in assay [4], the DPPH remaining amounted to 97.6%. Moreover, the values for the Activity in assay [2] and in assay [3] were 30% and 37%, respectively.
Take `Cn1cnc(C#N)c1/N=C/c1c(O)cc(O)cc1O`: the DPPH remaining in assay [4] came to 49.9%. For the same compound, the Activity in assay [2] stood at 18%; in assay [3] it was 54%.
The like results for `N#Cc1ncn(-c2ccc(O)cc2)c1N` were, in that order, 94.8%, 57% and 47%.
As for `N#Cc1ncn(-c2ccc(F)cc2)c1/N=C/c1ccc(O)c(O)c1`, in assay [1], the 50% inhibitory concentration (IC50) stood at 4.4 µM. The Activity was found to be 11% in assay [2] and 58% in assay [3].
`COc1ccc(-n2cnc(C#N)c2/N=C/c2ccc(O)c(OC)c2)cc1`: the DPPH remaining in assay [4] turned out to be 88.6%. The Activity in assay [2] came out at 12%; in assay [3], 47%.
Turning to `N#Cc1ncn(-c2ccc(O)cc2)c1/N=C/c1cc(O)c(O)c(O)c1`, the Activity is below 50% in assay [5], below 50% in assay [6], 51% in assay [2] and 49% in assay [3]. In assay [1], the IC50 was found to be 4.8 µM.
